In assay [1] the target is Activin receptor type-1 (Homo sapiens) (UniProt Q04771). The experiment in a line: Inhibition of ACVR1 (unknown origin) at 1 uM by Ambit Kinomescan binding assay relative to control.
Assay [2] has as its target 5'-AMP-activated protein kinase catalytic subunit alpha-2 (Homo sapiens) (UniProt P54646). The assay is described as follows: Inhibition of AMPK-alpha2 (unknown origin) at 1 uM by Ambit Kinomescan binding assay relative to control.
Assay [3] addresses Tyrosine-protein kinase ITK/TSK (Homo sapiens) (UniProt Q08881). The experiment in a line: Inhibition of ITK (unknown origin) at 1 uM by Ambit Kinomescan binding assay relative to control.
Assay [4] has as its target cAMP-dependent protein kinase catalytic subunit alpha (Homo sapiens) (UniProt P17612). The assay is described as follows: Inhibition of PKAC alpha (unknown origin) at 1 uM by Ambit Kinomescan binding assay relative to control. The method, boiled down: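 In vitro ATP-site competition binding assay against a panel of over 420 kinases (KinomeScan), with compound tested at 10 or 1 μM.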

The target in assay [5] is Receptor-interacting serine/threonine-protein kinase 2 (Homo sapiens) (UniProt O43353). The experiment in a line: Inhibition of RIPK2 (unknown origin) at 1 uM by Ambit Kinomescan binding assay relative to control.
Assay [6] concerns the target Putative phosphatidylinositol 4-kinase alpha-like protein P2 (Homo sapiens) (UniProt A4QPH2). The experiment in a line: Inhibition of PI4KAP2 ATP labeling site in human A-375 cells at 0.5 uM by KiNativ Profiling analysis relative to control. The format is cell-based.
Assay [7] addresses STE20-like serine/threonine-protein kinase (Homo sapiens) (UniProt Q9H2G2). The assay is described as follows: Inhibition of SLK Lys1 labeling site in human A-375 cells at 0.5 uM by KiNativ Profiling analysis relative to control. It is filed as cell-based.
Assay [8] addresses Tyrosine-protein kinase receptor UFO (Homo sapiens) (UniProt P30530). The experiment in a line: Inhibition of AXL (unknown origin) at 1 uM by Ambit Kinomescan binding assay relative to control; values are per cent of control.
The target of assay [9] is Protein-tyrosine kinase 6 (Homo sapiens) (UniProt Q13882). The assay is described as follows: Inhibition of BRK (unknown origin) at 1 uM by Ambit Kinomescan binding assay relative to control; values are per cent of control.
For assay [10], the target named is T1, Serine/threonine-protein kinase NLK (Homo sapiens) (UniProt Q9UBE8).
T1 sequence (whole entry): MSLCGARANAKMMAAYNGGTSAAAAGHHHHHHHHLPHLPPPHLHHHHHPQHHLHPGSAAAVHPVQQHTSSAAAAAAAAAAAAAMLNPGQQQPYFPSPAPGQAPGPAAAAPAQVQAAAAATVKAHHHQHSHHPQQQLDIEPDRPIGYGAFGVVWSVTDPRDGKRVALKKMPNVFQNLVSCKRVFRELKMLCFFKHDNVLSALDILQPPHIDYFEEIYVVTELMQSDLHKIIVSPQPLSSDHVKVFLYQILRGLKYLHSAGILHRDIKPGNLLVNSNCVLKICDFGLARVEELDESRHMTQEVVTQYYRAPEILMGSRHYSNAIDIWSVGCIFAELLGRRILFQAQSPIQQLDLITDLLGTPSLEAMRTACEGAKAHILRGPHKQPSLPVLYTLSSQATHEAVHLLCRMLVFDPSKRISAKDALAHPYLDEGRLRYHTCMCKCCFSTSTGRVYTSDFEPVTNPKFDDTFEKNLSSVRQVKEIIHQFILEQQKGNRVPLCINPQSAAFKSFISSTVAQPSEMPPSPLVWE
The assay is described as follows: Inhibition of NLK (unknown origin) at 1 uM by Ambit Kinomescan binding assay relative to control; values are per cent of control.

The target in assay [11] is BMP-2-inducible protein kinase (Homo sapiens) (UniProt Q9NSY1). The experiment in a line: Inhibition of BIKE (unknown origin) at 10 uM by Ambit Kinomescan binding assay.
Assay [12] addresses Death-associated protein kinase 1 (Homo sapiens) (UniProt P53355). The experiment in a line: Inhibition of DAPK1 (unknown origin) at 10 uM by Ambit Kinomescan binding assay.
Assay [13] deals with Platelet-derived growth factor receptor beta (Homo sapiens) (UniProt P09619). The experiment in a line: Inhibition of PDGFRB (unknown origin) at 10 uM by Ambit Kinomescan binding assay relative to control.
Assay [14] concerns the target T2, Phosphorylase b kinase gamma catalytic chain, liver/testis isoform (Homo sapiens) (UniProt P15735).
T2 sequence (whole entry): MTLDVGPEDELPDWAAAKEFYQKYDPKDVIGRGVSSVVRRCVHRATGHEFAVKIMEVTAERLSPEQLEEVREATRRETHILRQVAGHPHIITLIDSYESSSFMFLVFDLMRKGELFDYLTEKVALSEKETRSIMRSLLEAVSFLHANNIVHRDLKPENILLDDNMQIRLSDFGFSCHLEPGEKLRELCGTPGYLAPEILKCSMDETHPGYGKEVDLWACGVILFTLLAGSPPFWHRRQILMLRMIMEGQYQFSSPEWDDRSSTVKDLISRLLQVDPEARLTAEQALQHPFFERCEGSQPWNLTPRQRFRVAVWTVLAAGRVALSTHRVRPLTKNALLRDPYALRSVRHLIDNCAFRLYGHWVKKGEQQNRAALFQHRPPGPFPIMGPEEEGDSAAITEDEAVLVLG
The assay is described as follows: Inhibition of PHKG2 (unknown origin) at 10 uM by Ambit Kinomescan binding assay.

The target in assay [15] is TGF-beta receptor type-2 (Homo sapiens) (UniProt P37173). The experiment in a line: Inhibition of TGFBR2 (unknown origin) at 10 uM by Ambit Kinomescan binding assay.
Assay [16] deals with Microtubule-associated serine/threonine-protein kinase 2 (Homo sapiens) (UniProt Q6P0Q8). The experiment in a line: Inhibition of MAST2 Lys2 labeling site in human A-375 cells at 0.5 uM by KiNativ Profiling analysis relative to control. The format is cell-based.
The target in assay [17] is AMPK alpha1/alpha2 (Homo sapiens) (UniProt P54646+Q13131). The assay is described as follows: Inhibition of AMPK alpha 1/2 K1 labeling site in human Huh-7 cells at 1 uM by KiNativ Profiling analysis relative to control. It is filed as cell-based.
Assay [18] addresses Serine/threonine-protein kinase B-raf (Homo sapiens, UniProt P15056). The assay is described as follows: Inhibition of BRAF K2 labeling site in human Huh-7 cells at 1 uM by KiNativ Profiling analysis relative to control. The format is cell-based.
The target of assay [19] is Casein kinase I isoform alpha (Homo sapiens) (UniProt P48729). The assay is described as follows: Inhibition of CK1alpha Lys2 labeling site in human Huh-7 cell lysate at 1 uM by KiNativ Profiling analysis relative to control. It is filed as subcellular.
Assay [20] has as its target Mitogen-activated protein kinase kinase kinase 4 (Homo sapiens) (UniProt Q9Y6R4). The experiment in a line: Inhibition of MAP3K4 Lys1 labeling site in human Huh-7 cell lysate at 1 uM by KiNativ Profiling analysis relative to control. The format is subcellular.
Assay [21] has as its target Serine/threonine-protein kinase Nek4 (Homo sapiens) (UniProt P51957). The experiment in a line: Inhibition of NEK4 Lys2 labeling site in human Huh-7 cell lysate at 1 uM by KiNativ Profiling analysis relative to control. It is filed as subcellular.
The target of assay [22] is Serine/threonine-protein kinase WNK4 (Homo sapiens) (UniProt Q96J92). The assay is described as follows: Inhibition of Wnk4 Lys2 labeling site in human Huh-7 cells at 1 uM by KiNativ Profiling analysis relative to control. It is filed as cell-based.

Active and inactive are the calls of the source. The rule behind the calls is not given here.

Sequence of Activin receptor type-1 (Homo sapiens) (Q04771 whole entry): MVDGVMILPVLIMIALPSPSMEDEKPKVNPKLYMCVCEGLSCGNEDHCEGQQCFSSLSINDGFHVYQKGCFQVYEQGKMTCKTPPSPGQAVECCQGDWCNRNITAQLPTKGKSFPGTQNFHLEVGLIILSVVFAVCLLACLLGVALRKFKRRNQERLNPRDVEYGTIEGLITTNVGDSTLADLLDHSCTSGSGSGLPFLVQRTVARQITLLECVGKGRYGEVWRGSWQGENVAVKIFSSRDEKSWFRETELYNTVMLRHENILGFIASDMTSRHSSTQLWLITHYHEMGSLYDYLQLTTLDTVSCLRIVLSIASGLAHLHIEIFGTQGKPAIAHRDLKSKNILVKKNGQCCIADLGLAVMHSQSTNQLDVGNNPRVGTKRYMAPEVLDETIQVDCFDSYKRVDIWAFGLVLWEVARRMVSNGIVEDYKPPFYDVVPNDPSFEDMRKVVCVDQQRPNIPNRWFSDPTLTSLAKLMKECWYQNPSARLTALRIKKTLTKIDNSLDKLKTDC
Sequence of Mitogen-activated protein kinase kinase kinase 4 (Homo sapiens) (Q9Y6R4 whole entry): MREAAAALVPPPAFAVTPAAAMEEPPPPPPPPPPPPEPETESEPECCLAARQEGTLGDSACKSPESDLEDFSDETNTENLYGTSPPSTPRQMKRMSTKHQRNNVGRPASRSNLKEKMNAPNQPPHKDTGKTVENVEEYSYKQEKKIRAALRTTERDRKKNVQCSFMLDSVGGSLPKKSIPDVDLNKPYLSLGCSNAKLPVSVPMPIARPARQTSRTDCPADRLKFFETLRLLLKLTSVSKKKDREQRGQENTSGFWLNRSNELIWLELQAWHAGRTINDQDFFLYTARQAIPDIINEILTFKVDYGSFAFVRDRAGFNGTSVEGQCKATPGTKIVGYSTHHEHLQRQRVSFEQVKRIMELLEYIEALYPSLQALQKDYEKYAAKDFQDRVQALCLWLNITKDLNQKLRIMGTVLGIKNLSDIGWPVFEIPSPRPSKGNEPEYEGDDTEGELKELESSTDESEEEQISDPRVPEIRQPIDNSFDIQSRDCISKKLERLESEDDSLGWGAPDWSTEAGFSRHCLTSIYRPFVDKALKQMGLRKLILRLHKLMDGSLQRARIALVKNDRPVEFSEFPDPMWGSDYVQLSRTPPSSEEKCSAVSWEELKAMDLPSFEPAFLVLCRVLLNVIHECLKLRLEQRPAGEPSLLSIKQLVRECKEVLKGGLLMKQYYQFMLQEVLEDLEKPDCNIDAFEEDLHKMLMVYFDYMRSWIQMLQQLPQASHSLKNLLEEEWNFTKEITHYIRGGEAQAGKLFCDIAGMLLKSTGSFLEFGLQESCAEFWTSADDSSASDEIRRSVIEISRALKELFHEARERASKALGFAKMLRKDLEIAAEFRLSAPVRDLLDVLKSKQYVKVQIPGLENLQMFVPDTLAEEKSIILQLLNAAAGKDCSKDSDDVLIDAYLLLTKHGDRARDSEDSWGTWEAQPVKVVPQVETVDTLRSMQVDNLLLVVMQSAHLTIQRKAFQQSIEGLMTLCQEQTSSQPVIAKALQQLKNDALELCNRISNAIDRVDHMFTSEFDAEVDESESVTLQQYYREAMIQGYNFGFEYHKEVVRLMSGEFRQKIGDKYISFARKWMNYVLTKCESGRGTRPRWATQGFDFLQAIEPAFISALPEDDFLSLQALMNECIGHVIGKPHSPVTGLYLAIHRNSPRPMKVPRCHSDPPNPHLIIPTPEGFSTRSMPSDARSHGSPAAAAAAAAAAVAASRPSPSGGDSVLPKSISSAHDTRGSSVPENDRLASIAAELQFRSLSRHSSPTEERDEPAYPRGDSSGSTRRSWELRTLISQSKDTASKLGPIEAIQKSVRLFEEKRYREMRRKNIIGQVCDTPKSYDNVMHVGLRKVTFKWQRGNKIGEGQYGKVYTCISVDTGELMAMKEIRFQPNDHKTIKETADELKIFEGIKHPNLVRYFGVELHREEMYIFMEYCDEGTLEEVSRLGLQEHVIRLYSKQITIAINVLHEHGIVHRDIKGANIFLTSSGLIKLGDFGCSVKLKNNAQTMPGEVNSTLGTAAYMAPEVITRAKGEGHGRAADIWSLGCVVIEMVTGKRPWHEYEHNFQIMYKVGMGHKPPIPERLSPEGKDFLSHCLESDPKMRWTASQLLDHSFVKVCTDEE
Sequence of AMPK alpha1/alpha2 (Homo sapiens) (P54646 whole entry, looked up): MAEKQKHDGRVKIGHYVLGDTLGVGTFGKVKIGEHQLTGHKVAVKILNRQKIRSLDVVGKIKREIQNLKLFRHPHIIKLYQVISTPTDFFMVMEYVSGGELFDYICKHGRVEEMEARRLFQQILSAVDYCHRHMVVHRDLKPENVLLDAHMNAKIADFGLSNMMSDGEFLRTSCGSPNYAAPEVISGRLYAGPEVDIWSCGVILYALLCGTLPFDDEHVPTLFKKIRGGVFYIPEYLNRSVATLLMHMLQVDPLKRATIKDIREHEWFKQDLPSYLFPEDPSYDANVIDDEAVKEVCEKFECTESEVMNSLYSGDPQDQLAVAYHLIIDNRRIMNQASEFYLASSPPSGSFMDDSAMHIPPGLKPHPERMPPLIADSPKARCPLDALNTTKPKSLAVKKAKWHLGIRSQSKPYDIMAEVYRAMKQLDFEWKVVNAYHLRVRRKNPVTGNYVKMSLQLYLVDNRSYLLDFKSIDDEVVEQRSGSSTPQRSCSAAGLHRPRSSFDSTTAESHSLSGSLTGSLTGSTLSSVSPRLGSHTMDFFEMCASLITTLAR
Sequence of AMPK alpha1/alpha2 (Homo sapiens) (Q13131 whole entry, looked up): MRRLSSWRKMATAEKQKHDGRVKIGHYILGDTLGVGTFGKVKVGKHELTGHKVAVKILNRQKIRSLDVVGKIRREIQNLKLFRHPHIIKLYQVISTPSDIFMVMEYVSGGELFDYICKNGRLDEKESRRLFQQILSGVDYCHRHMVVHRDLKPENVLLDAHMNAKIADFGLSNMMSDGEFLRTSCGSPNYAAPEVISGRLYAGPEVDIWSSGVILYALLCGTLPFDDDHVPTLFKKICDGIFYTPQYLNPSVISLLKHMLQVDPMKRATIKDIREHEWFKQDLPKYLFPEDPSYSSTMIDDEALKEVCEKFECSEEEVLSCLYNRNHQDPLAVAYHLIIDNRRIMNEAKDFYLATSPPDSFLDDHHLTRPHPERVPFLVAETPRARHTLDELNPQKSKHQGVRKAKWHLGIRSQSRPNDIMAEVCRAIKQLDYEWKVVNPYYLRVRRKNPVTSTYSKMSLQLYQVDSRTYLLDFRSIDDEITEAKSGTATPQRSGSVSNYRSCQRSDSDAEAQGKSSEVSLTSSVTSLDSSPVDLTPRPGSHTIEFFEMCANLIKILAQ
Sequence of 5'-AMP-activated protein kinase catalytic subunit alpha-2 (Homo sapiens) (P54646 whole entry, looked up): as the sequence (P54646 whole entry, looked up) above
Sequence of Receptor-interacting serine/threonine-protein kinase 2 (Homo sapiens) (O43353 whole entry): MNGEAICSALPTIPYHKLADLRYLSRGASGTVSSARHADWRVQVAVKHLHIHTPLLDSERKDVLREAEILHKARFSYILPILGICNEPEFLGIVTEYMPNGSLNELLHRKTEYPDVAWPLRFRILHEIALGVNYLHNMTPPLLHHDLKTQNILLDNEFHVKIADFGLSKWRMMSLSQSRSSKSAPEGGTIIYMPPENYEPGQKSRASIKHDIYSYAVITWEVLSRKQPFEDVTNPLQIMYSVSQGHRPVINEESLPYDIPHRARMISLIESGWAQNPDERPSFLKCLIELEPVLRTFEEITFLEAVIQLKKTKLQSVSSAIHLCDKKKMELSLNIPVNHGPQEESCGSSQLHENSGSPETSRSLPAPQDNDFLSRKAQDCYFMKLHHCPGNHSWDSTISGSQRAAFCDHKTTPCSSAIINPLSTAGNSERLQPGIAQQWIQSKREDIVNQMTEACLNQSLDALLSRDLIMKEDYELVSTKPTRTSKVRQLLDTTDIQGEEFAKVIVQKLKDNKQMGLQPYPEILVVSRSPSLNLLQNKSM
Sequence of Protein-tyrosine kinase 6 (Homo sapiens) (Q13882 whole entry, looked up): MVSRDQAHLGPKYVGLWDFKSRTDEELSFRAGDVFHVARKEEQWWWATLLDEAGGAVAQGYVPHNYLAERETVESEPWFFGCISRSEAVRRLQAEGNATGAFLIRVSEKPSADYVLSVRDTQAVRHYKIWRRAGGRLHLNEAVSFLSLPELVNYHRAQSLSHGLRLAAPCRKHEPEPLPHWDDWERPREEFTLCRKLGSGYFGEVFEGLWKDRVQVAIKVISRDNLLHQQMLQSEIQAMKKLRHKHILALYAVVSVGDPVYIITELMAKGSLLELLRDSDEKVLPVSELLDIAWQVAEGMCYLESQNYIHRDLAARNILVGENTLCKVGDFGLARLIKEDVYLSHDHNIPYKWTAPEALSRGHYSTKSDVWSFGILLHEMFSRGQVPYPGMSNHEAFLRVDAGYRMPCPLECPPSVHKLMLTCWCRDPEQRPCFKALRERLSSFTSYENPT
Sequence of Serine/threonine-protein kinase B-raf (P15056 whole entry, canonical isoform): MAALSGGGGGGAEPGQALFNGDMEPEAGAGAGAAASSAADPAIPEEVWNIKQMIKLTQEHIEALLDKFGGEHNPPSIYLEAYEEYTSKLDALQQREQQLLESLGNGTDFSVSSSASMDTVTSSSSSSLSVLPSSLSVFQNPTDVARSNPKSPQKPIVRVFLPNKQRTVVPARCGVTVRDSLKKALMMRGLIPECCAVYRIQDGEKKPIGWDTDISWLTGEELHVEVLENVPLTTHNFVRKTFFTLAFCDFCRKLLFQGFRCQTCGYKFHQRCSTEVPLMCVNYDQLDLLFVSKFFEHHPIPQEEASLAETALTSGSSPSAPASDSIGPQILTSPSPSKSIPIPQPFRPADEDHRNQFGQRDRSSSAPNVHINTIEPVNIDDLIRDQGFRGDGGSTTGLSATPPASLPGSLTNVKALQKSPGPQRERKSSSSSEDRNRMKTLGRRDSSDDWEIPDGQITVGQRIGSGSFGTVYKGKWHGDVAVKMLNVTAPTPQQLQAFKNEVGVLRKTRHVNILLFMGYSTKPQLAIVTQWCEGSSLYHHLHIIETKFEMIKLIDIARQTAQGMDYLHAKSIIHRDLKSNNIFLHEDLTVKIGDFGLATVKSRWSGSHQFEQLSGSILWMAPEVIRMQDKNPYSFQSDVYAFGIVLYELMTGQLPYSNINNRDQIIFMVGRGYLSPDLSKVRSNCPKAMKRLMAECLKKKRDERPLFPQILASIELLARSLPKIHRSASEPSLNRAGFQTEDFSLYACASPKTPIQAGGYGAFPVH

`CCN1CCN(Cc2ccc(NC(=O)c3ccc(C)c(/C=C/c4cnc5[nH]ccc5c4OC)c3)cc2C(F)(F)F)CC1`: the inhibition was 100% in assay [1]; 61% in [2]; 81% in assay [3]; 84% in assay [4]; 4.5% in assay [5]; -8% in [6]. Further, in [7], the inhibition worked out at 6.8%. The residual activity in assay [8] was determined as 55%; in assay [9] it was 64%; in assay [10] it was 18%.
For `CCN1CCN(Cc2ccc(NC(=O)c3ccc(C)c(Oc4ccnc5[nH]ccc45)c3)cc2C(F)(F)F)CC1`, the inhibition result in assay [11], in assay [12], in assay [14] and in assay [15] was “inactive” in each case. In addition, the inhibition turned out to be 0% in assay [13], 16.1% in assay [16], 29.8% in assay [17] and 1.7% in assay [18].
In the case of `CNc1cc(Oc2cc(C(=O)Nc3cc(N4CCN(C)CC4)cc(C(F)(F)F)c3)ccc2C)ncn1`, the inhibition in [19] was 3.8%; in assay [20], -1.7%; in assay [21], -2.2%; in [22] it was 44.2%.
